Assay outcomes from PubChem BioAssay.
Hits are enriched below; roughly 1.5% of the tested compounds scored in any of these assays.
UCH37 DUB inh – inhibitors of human deubiquitinating enzyme UCH37 | Q9Y5K5 | purified proteasome/UCH37, Ub-AMC cleavage fluorescence | inhibition, % (no concentration beside the values) | 330,000 compounds, 0.33% hits | AID 588478;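 active = mean inhibition over replicate wells above about 20%, limit read from the data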;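 note: 0% = compound-free wells with enzyme and 100% = wells lacking proteasome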
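assay system = human UCH37 enzyme supplied as purified proteasome complex | amount = proteasome at 0.15 nM in the dispensed enzyme solution | schedule = 30 min compound-proteasome preincubation then 25 min substrate reaction, room temperature | measured by = fluorescence, ex 355 nm, em 460 nm | benchmarks = no-proteasome wells (full inhibition) and compound-free wells (no inhibition)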
MT1-MMP act inh – MT1-MMP (human) activation inhibition. P50281. HT1080 RFP-PRO-GFP cells, GFP/RFP ratio fluorescence, overnight; percent of plate control window, DMSO zero. GFP/RFP ratio change, % at 20 µM. 360,000 compounds, 0.061% hits. AID 651647;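 active = GFP/RFP ratio change of at least 30% with cell ATP level not reduced by more than half and red fluorescence within 50% of control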
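Material: RFP-PRO-GFP reporter HT1080 cells. Dosing: single-point 20 µM compound, 1% DMSO. Controls: DMSO and RFP-L50D-GFP cell wells. Timing: cells overnight before dosing, compound overnight, 37 °C, 5% CO2. Measure: GFP/RFP fluorescence ratio.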
CTSL1 counter – cathepsin L1 inhibition, PFM18AAP counter-screen | recombinant F. hepatica cathepsin L1, Z-Leu-Arg-MCA fluorescence | inhibition, % at 5.96 µM | 300,000 compounds, 0.49% hits;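 active = inhibition above the mean of all tested compounds plus 3 SD, set per screening campaign, cut at about 17% in these data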;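 note: 0% = plate median of test compound wells and 100% = 1 µM Z-Phe-Ala-diazomethylketone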
CendR NRP1 mod – NRP-1/CendR interaction modulation; O14786; inhibition, % at 25 µM; 360,000 compounds, 0.85% hits; FAM-RPARPAR peptide binding to NRP-1, fluorescence polarization;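 active = inhibition or corrected inhibition above about 18%, plus a signal ratio from 0.5 to 1.5, limit read from the data, passing the limit was not always enough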
DAGLB inhibitor – diacylglycerol lipase beta (human) inhibition | Q8NCG7 | HEK293T DAGLB membrane lysate, EnzChek fluorogenic substrate | inhibition, % at 5.17 µM | AID 504411 | 340,000 compounds, 0.059% hits; in the data active = inhibition above about 34%;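 note: 0% = enzyme with vehicle and 100% = wells lacking enzyme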
Target sequence (Q8NCG7 whole entry, looked up): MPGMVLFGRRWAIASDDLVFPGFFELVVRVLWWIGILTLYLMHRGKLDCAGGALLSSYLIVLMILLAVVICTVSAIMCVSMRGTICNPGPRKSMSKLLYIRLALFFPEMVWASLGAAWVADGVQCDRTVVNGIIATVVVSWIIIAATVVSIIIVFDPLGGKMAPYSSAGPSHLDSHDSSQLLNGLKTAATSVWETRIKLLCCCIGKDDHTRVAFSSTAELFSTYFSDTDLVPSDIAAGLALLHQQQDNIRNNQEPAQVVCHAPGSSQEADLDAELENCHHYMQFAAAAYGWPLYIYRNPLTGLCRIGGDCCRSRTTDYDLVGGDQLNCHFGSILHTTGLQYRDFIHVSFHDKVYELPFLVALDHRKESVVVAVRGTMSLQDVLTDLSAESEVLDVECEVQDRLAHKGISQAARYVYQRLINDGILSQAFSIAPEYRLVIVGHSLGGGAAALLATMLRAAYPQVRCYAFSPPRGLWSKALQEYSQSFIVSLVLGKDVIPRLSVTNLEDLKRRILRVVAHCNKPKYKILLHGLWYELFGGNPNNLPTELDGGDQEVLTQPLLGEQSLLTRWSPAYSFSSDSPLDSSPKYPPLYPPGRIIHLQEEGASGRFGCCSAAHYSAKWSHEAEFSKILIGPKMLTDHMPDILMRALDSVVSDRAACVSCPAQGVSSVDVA
An asterisk follows results filed as active.

What do the screens show for `CCn1c(CCn2c3ccccc3c3ccccc32)n[nH]c1=S`?
UCH37 DUB inh: 0; MT1-MMP act inh: 3; CTSL1 counter: 3; CendR NRP1 mod: 40*; DAGLB inhibitor: 3

How did N#CC(=NNc1ccc(S(=O)(=O)N2CCOCC2)cc1)C(N)=S do in these assays?
UCH37 DUB inh: 22*

Results for CC(=NNC(=O)c1sc(NS(=O)(=O)c2ccccc2)nc1C)c1ccccc1 ?
UCH37 DUB inh: 5

Results for Cc1c(C#N)c(NC(=O)CCl)n(Cc2ccc(F)cc2)c1C ?
UCH37 DUB inh: -2; MT1-MMP act inh: -1; CTSL1 counter: 12; CendR NRP1 mod: -9; DAGLB inhibitor: 3

Results for CC[n+]1c(/C=C/Nc2ccccc2)oc2ccc(OC)cc21 ?
UCH37 DUB inh: 0; MT1-MMP act inh: -17; CTSL1 counter: 2; CendR NRP1 mod: -84; DAGLB inhibitor: -1

Results for Cc1cccc(S(=O)(=O)NC(=O)C2(C)CCN2C(=O)CCc2ccccc2)c1 (stereo not drawn) ?
MT1-MMP act inh: 0; CendR NRP1 mod: 27*

Results for Cc1cccc(N2C(=O)CSC2=NNC(=O)c2ccc(Cl)cc2)c1C ?
UCH37 DUB inh: 5

Results for C(=NN1CCN(c2ccccn2)CC1)c1ccco1 ?
UCH37 DUB inh: 4

What do the screens show for `O=C(COc1ccc(Cl)cc1)NCc1nnc(SCC(=O)Nc2ccccc2)o1`?
UCH37 DUB inh: -1; MT1-MMP act inh: 2; CTSL1 counter: -2; CendR NRP1 mod: 16; DAGLB inhibitor: 0

What do the screens show for `C[C@H](CO)N1C[C@H](C)[C@H](CN(C)S(=O)(=O)c2cn(C)cn2)OCc2cnnn2CCCC1=O`?
MT1-MMP act inh: 6; CendR NRP1 mod: 3; DAGLB inhibitor: -3

How did O=C(O)CCC(=O)Nc1cccc(C(=O)c2ccccc2)c1 do in these assays?
UCH37 DUB inh: 1; MT1-MMP act inh: 3; CTSL1 counter: 0; CendR NRP1 mod: -4; DAGLB inhibitor: 2

Results for O=c1cc(CO)oc(C(Nc2ccccn2)c2ccc(F)cc2)c1O (stereo not drawn) ?
UCH37 DUB inh: 2; MT1-MMP act inh: -3; CTSL1 counter: -2; CendR NRP1 mod: 6; DAGLB inhibitor: 1

What do the screens show for `COc1ccc2c(c1)-c1c(ssc1=S)C(C)(C)N2`?
UCH37 DUB inh: 6; MT1-MMP act inh: -12; CTSL1 counter: 3; CendR NRP1 mod: 0; DAGLB inhibitor: 36*

Results for NC(=S)N/N=C\c1c(OCc2ccccc2Cl)ccc2ccccc12 ?
MT1-MMP act inh: 1; CTSL1 counter: 30*; CendR NRP1 mod: -4; DAGLB inhibitor: 1

Results for Cc1ccc(NC2=CC(=NS(=O)(=O)c3cccs3)c3ccccc3C2=O)cc1 ?
UCH37 DUB inh: 22*

Results for COc1ccccc1NC(=O)CC(C)=NNC(=O)COc1c(Br)cc(Br)cc1OC ?
UCH37 DUB inh: 3

Results for CC(Cl)c1cc(-c2ncc(C(F)(F)F)cc2Cl)no1 (stereo not drawn) ?
UCH37 DUB inh: 30*; MT1-MMP act inh: -1; CTSL1 counter: 3; CendR NRP1 mod: -11; DAGLB inhibitor: -4

How did COc1ccc(C=NNC(=O)c2ccc([N+](=O)[O-])cc2)cc1COc1c(F)c(F)cc(F)c1F do in these assays?
UCH37 DUB inh: 4

How did CC(CC1(O)C(=O)N(Cc2ccccc2)c2ccccc21)=NO (stereo not drawn) do in these assays?
UCH37 DUB inh: 2

What do the screens show for `COc1cc2c3c(c1)c(C1=NC(=S)NC1=O)c(O)n3C(C)(C)C=C2C`?
UCH37 DUB inh: 5; MT1-MMP act inh: -1; CTSL1 counter: -2; CendR NRP1 mod: -1; DAGLB inhibitor: 5

Results for Cc1c(C(=O)NN=Cc2ccccc2)sc(=S)n1C ?
UCH37 DUB inh: 4

How did O=C(O)CSc1nnc(-c2ccc(Cl)cc2Cl)n1-c1ccc(Cl)cc1 do in these assays?
MT1-MMP act inh: -2; CTSL1 counter: -3; CendR NRP1 mod: 26*; DAGLB inhibitor: 3

Results for CN(C)c1ccc(/C=C/c2cc[n+](C)cc2)cc1 ?
UCH37 DUB inh: 17; MT1-MMP act inh: -67; CTSL1 counter: 4; CendR NRP1 mod: -204; DAGLB inhibitor: -2

What do the screens show for `CCOC(=O)NN=Cc1cn(CCCOc2ccc(C)cc2)c2ccccc12`?
UCH37 DUB inh: 3

How did O=C(NC1CCCCC1)c1cc([N+](=O)[O-])ccc1N1CCCC1 do in these assays?
UCH37 DUB inh: 6; MT1-MMP act inh: 3; CTSL1 counter: 34*; CendR NRP1 mod: 5; DAGLB inhibitor: 2

How did C[C@@]12C(=O)N(c3ccc(C(F)(F)F)cc3)C(=O)N1[C@@H]1c3ccccc3OC[C@@H]1[C@H]2c1ccccc1 do in these assays?
UCH37 DUB inh: 3; MT1-MMP act inh: -5; CTSL1 counter: 0; CendR NRP1 mod: 28*; DAGLB inhibitor: -30

What do the screens show for `O=Cc1ccc(-c2ccccc2C(=O)O)o1`?
UCH37 DUB inh: -9; MT1-MMP act inh: 5; CTSL1 counter: 3; CendR NRP1 mod: 35*; DAGLB inhibitor: -2

How did CN(Cc1nc(-c2cccnc2)no1)S(=O)(=O)c1ccc(Br)cc1 do in these assays?
UCH37 DUB inh: 0; MT1-MMP act inh: -3; CTSL1 counter: 4; CendR NRP1 mod: 3; DAGLB inhibitor: 2

How did O=C(NCCc1ccccc1)C(=O)NN=Cc1ccccc1C(F)(F)F do in these assays?
UCH37 DUB inh: 1

What do the screens show for `COc1ccc(S(=O)(=O)NC(C)C(=O)Nc2ccc3c(c2)OCO3)cc1OC` (stereo not drawn)?
UCH37 DUB inh: 3; MT1-MMP act inh: -2; CTSL1 counter: 7; CendR NRP1 mod: 17*; DAGLB inhibitor: 1

What do the screens show for `O=C1COc2ccc(C(=O)COC(=O)CNC(=O)C3CCCCC3)cc2N1`?
UCH37 DUB inh: 0; MT1-MMP act inh: -3; CTSL1 counter: 31*; CendR NRP1 mod: 1; DAGLB inhibitor: -1

How did COc1ccc(C2NN=C(c3c[nH]c4ccccc34)C2O)cc1 (stereo not drawn) do in these assays?
MT1-MMP act inh: -8; CTSL1 counter: 6; CendR NRP1 mod: -104; DAGLB inhibitor: -2

Results for C/C(=C\c1ccc2c(c1)OCO2)C1Nc2cccc3cccc(c23)N1 ?
UCH37 DUB inh: 1; MT1-MMP act inh: 4; CendR NRP1 mod: 17*; DAGLB inhibitor: 10

Results for COc1ccc(O)c(C=NNC(=S)NCCc2ccccc2)c1 ?
UCH37 DUB inh: -35

How did CCC(C)NCC(=O)Nc1ccc(-c2nc3cc(NC(=O)CNC(C)CC)ccc3o2)cc1 (stereo not drawn) do in these assays?
UCH37 DUB inh: -284; MT1-MMP act inh: 12; CTSL1 counter: 0; CendR NRP1 mod: 9; DAGLB inhibitor: -3

Results for O=C1CCCN1CCc1cccc2ccccc12 ?
UCH37 DUB inh: 0; MT1-MMP act inh: 0; CendR NRP1 mod: 23*; DAGLB inhibitor: 1

What do the screens show for `CCOc1ccc(C=NOCC(=O)NC(c2ccccc2)c2ccccc2)cc1`?
UCH37 DUB inh: 4
